The source made the active and inactive calls. The rule behind the calls is not given here.
Assays:
A549 = assay: Cytotoxicity in human A549 cells assessed as reduction in cell viability incubated for 72 hrs by MTT assay; settings: A549, 72 h
MCF7 = assay: Cytotoxicity in human MCF7 cells assessed as reduction in cell viability incubated for 72 hrs by MTT assay; assay type: functional, cell-based; settings: MCF7, 72 h
In short: (§1)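 Cells pre-incubated 24 h at 37 °C, 5% CO2, then exposed to a range of compound concentrations for 72 h. Viability read as mitochondrial MTT-to-formazan conversion, absorbance at 570 nm.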

HepG2 [1] = assay: Cytotoxicity in human HepG2 cells assessed as reduction in cell viability incubated for 72 hrs by MTT assay; assay type: functional, cell-based; settings: HepG2, 72 h; in short: as §1
B16 = assay: Cytotoxicity in mouse B16 cells assessed as reduction in cell viability incubated for 72 hrs by MTT assay; assay type: functional, cell-based; settings: B16, 72 h; in short: as §1
HepG2 [2] = assay: Induction of apoptosis in human HepG2 cells assessed as apoptosis level at 6 uM incubated for 24 hrs by FITC-labelled Annexin V/PI staining based flow cytometry (reference value: 3.4%); assay type: functional
In short: (§2)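 HepG2 treated 24 h with 2, 4 or 6 µM; 0.1% DMSO vehicle control. Stained with FITC-Annexin V/PI and analysed by flow cytometry 10-15 min after staining. Annexin V+/PI- counted as early/median apoptotic, Annexin V+/PI+ as late apoptotic.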

HepG2 [3] = assay: Induction of apoptosis in human HepG2 cells assessed as apoptosis level at 2 to 4 uM incubated for 24 hrs by FITC-labelled Annexin V/PI staining based flow cytometry; assay type: functional, cell-based; in short: as §2
HepG2 [4] = assay: Induction of apoptosis in human HepG2 cells assessed as apoptosis level incubated for 24 hrs by FITC-labelled Annexin V/PI staining based flow cytometry; assay type: functional, cell-based; in short: as §2
HepG2 [5] = assay: Induction of ROS generation in human HepG2 cells at 2 to 6 uM incubated for 24 hrs by DCFH-DA staining based flow cytometry; assay type: functional, cell-based
In short: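 HepG2 seeded at 6×10^4 cells/well and grown 24 h, then treated 24 h with 2, 4 or 6 µM. Washed with PBS and serum-free medium, loaded with serum-free DCFH-DA 30 min at 37 °C, washed twice cold. Fluorescence read by flow cytometry at 488/525 nm. Mean ± SEM, n = 3.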

Compound	IC50 (A549) [µM]	IC50 (MCF7) [µM]	IC50 (HepG2 [1]) [µM]	IC50 (B16) [µM]	Activity (HepG2 [2]) [%]	Activity (HepG2 [3])	Activity (HepG2 [4])	Activity (HepG2 [5])
COc1c(OCCCCN2CCN(C)CC2)cc(O)c2c(=O)cc(-c3ccc(F)cc3Br)oc12	2.98	3.09	2.13	3.44				
CN1CCN(CCOc2c(OCc3ccccc3)cc(O)c3c(=O)cc(-c4ccccc4)oc23)CC1	4.41	4.43	2.89	4.37				
O=c1cc(-c2ccccc2)oc2c(OCCCCN3CCOCC3)c(OCc3ccccc3)cc(O)c12	6.6	9.9	3.29	5.41				
COc1c(OCCCCN2CCN(C)CC2)cc(O)c2c(=O)cc(-c3ccc(F)cc3)oc12	2.22	3.86	2.81	4.32				
COc1c(OCCCCN2CCN(C)CC2)cc(O)c2c(=O)cc(-c3ccc([N+](=O)[O-])cc3)oc12	3.21	4.09	2.62	2.89				
CN(C)CCCOc1c(OCc2ccccc2)cc(O)c2c(=O)cc(-c3ccccc3)oc12	2.91	3.21	4.95	5.42				
O=c1[nH]cc(F)c(=O)[nH]1 [FLUOROURACIL]		14.7		1.19				
COc1ccc(-c2cc(=O)c3c(O)cc(OCCCCN4CCN(C)CC4)c(OC)c3o2)cc1	2.32	3.98	4.2	4.1				
CN1CCN(CCCCOc2c(OCc3nc4ccccc4o3)cc(O)c3c(=O)cc(-c4ccccc4)oc23)CC1	3.87	4.98	4.11	2.08				
CN1CCN(CCCCOc2c(OCc3ccccc3)cc(O)c3c(=O)cc(-c4ccccc4)oc23)CC1	2.91	2.93	1.5	2.37	20.7	inactive	Dose-dependent effect	Dose-dependent effect
O=c1cc(-c2ccccc2)oc2c(OCCCCN(CCO)CCO)c(OCc3ccccc3)cc(O)c12	4.35	1.09	3.14	3.76				
O=c1cc(-c2ccccc2)oc2c(OCCCN3CCOCC3)c(OCc3ccccc3)cc(O)c12	8.91	8.72	2.43	10				
COc1c(O)cc(O)c2c(=O)cc(-c3ccccc3)oc12 [WOGONIN]	20.1	28	19.5	26.4				
COc1c(OCCCCN2CCN(C)CC2)cc(O)c2c(=O)cc(-c3ccc(C(F)(F)F)cc3)oc12	2.89	2.98	2.4	4.99				
CN1CCN(CCCCOc2c(OCc3cccs3)cc(O)c3c(=O)cc(-c4ccccc4)oc23)CC1	2.1	3.18	4.56	2.12				
O=c1cc(-c2ccccc2)oc2c(OCCCN(CCO)CCO)c(OCc3ccccc3)cc(O)c12	3.15	4.23	3.55	6.89				
